The nature of data set [1]: Toxicity in iv dosed ICR mouse assessed as effect on mortality after 4 days. The data set is classed as organism-based. The settings on record: in vivo.
Data set [2] deals with Pseudomonas aeruginosa. Put plainly: Activity of Pseudomonas aeruginosa APH(3')-2b assessed as rate of NADH absorbance decrease by pyruvate kinase/lactate dehydrogenase coupled assay. In a few lines: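 Recombinant APH(3')-IIb purified on a neomycin B affinity column. Substrate neamine 1–100 μM, inhibitor 0–1000 μM. Preincubation 5 min at 37 °C, then started with enzyme. NADH loss read at 340 nm; Ki by nonlinear regression.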

Data set [3] has as its system Escherichia coli. Put plainly: Antimicrobial activity against Escherichia coli R477-100 by double-microdilution method. The data set is classed as functional. On the technique in general: In broth dilution the organism is exposed to a series of concentrations in liquid medium.
The subject of data set [4] is Escherichia coli. Put plainly: Antimicrobial activity against Escherichia coli XL1 expressing APH(3')-1a by double-microdilution method. Format: functional.
The subject of the next data set is Bacillus subtilis. The experiment in a line: Antimicrobial activity against Bacillus subtilis by double-microdilution method. The data set is classed as functional. Summed up: (§1)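 Double-microdilution method following NCCLS, starting at 384 µg/mL of compound with doubling dilutions. Run in triplicate (a table footnote says duplicates), with analogous results in three separate experiments.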

For data set [5], the system named is Pseudomonas aeruginosa. The experiment in a line: Antimicrobial activity against Pseudomonas aeruginosa ATCC 27853 by double-microdilution method. Format: functional.
In data set [6] the test system is Pseudomonas aeruginosa. The experiment in a line: Antimicrobial activity against Pseudomonas aeruginosa 584/5 isolate by double-microdilution method. The data set is classed as functional.
Data set [7] concerns Escherichia coli. Put plainly: Inhibition of translation in Escherichia coli S30 extract by coupled transcription/translation assay. Format: functional. Summed up: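 E. coli S30 extract for circular DNA with pBES-Tluc plasmid, coupled transcription/translation. 25 µL reactions with varied aminoglycoside concentrations, 60 min at 37 °C, then 5 min on ice. Diluted into Tris-phosphate 25 mM pH 7.8 buffer with DTT, CDTA, glycerol, Triton X-100 and BSA. Luciferase luminescence read at once; IC50 fitted from concentration-response curves of at least two independent experiments.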

The test system of data set [8] is Escherichia coli. Put plainly: Antimicrobial activity against Escherichia coli ATCC 25922 by double-microdilution method. The data set is classed as functional.
The subject of data set [9] is Pseudomonas aeruginosa. Put plainly: Antimicrobial activity against Pseudomonas aeruginosa 590 isolate by double-microdilution method. Format: functional. In a few lines: as §1
Data set [10] deals with Staphylococcus epidermidis. The experiment in a line: Antimicrobial activity against Staphylococcus epidermidis ATCC 12228 by double-microdilution method. Format: functional. Summed up:
as §1

Data set [11] is described as follows: Inhibition of Pseudomonas aeruginosa APH(3')-2b assessed as rate of NADH absorbance decrease by pyruvate kinase/lactate dehydrogenase coupled assay. In a few lines:
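Purified recombinant APH(3')-IIb, affinity-purified on a neomycin B column. ATP consumption followed by pyruvate kinase/lactate dehydrogenase coupling as NADH decrease at 340 nm. Buffer: 50 mM Tris-HCl pH 7.5, 40 mM KCl, 10 mM MgCl2, 1 mM ATP, 2.5 mM PEP. Neamine substrate 1–100 µM, inhibitor 0–1000 µM. 5 min preincubation at 37 °C, started with enzyme. Ki by nonlinear regression.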

In brackets after ≈: the same amount, converted by molar mass.

Consider `NC[C@H]1O[C@H](O[C@H]2[C@H](O)[C@@H](O)[C@H](N)C[C@@H]2N)[C@H](N)[C@@H](O)[C@@H]1O` [NEAMINE], for which the LD50 at 96 h in data set [1] was determined as 161 mg/kg. Moreover, in the data set with Pseudomonas aeruginosa [2], the Km is 10.3 µM and the kcat turned out to be 1.7 s⁻¹. This molecule also came in with an MIC against Escherichia coli [3] of 96 µg/mL (≈ 298 µM).

In the case of `CN[C@@H]1[C@@H](O)[C@@H](O[C@@H]2[C@@H](O)[C@H](O[C@H]3O[C@H](CN)[C@H]4OCO[C@@H]4[C@H]3N)[C@@H](N)C[C@H]2N)OC[C@]1(C)O`, the MIC in the data set on Escherichia coli [4] worked out at 12 µg/mL (≈ 24.3 µM); against Bacillus subtilis, 12 µg/mL (≈ 24.3 µM); in the data set with Pseudomonas aeruginosa [5] it was 24 µg/mL (≈ 48.6 µM); with Pseudomonas aeruginosa [6], 24 µg/mL (≈ 48.6 µM); with Escherichia coli [8] it was 48 µg/mL (≈ 97.3 µM); against Pseudomonas aeruginosa [9], 48 µg/mL (≈ 97.3 µM). The MIC is 24 µg/mL (≈ 48.6 µM) in data set [10] and 48 µg/mL (≈ 97.3 µM) with Escherichia coli [3]. Further, the LD50 at 96 h in data set [1] was determined as 226 mg/kg. Moreover, the midpoint of inhibition in the data set on Escherichia coli [7], the IC50, lay at 0.038 µM.

For the molecule `CNC1C(O)C(OC2C(N)CC(N)C(OC3OC(CN)CCC3N)C2O)OCC1(C)O` (stereo not drawn) [GENTAMICIN C1A], the minimum inhibitory concentration (MIC) against Bacillus subtilis is 6 µg/mL (≈ 13.3 µM); against Pseudomonas aeruginosa [9], 384 µg/mL (≈ 854 µM); in data set [10], 6 µg/mL (≈ 13.3 µM).

As for `NC[C@H]1O[C@H](O[C@H]2[C@H](O)[C@@H](O)[C@H](N)C[C@@H]2N)[C@H](N)[C@H]2OCO[C@@H]21`, the Ki in data set [11] came out at 642 µM. Besides, the LD50 at 96 h in [1] came out at 303 mg/kg. The molecule further yielded an MIC in the data set with Escherichia coli [3] greater than 384 µg/mL.

As to `NC[C@@H]1CC[C@@H](N)[C@@H](O[C@H]2[C@H](O)[C@@H](O)[C@H](N)C[C@@H]2N)O1` [GENTAMINE C1A], the Ki in [11] was 650 µM. Further, the LD50 at 96 h in [1] turned out to be 103 mg/kg. This molecule also had an MIC in the data set on Escherichia coli [3] of 192 µg/mL (≈ 661 µM).

What is called LD50 is the dose expected to kill half of the subjects tested. One may read the Km as the substrate concentration at which the rate is half of its maximum. For orientation: kcat means the number of substrate molecules converted per active site and unit of time at saturation. One may read the MIC as the lowest concentration that inhibits growth of the organism. Higher therefore signals a need for much substance. Broadly, the IC50 is the concentration at which inhibition is half-maximal. As usually defined, the Ki is a measure of affinity in units of concentration, obtained from inhibition or displacement.

Source of the values: ChEMBL document CHEMBL1141721, “Structure-toxicity relationship of aminoglycosides: correlation of 2'-amine basicity with acute toxicity in pseudo-disaccharide scaffolds” (Bioorg Med Chem, 2008).
